Measured values published in ChEMBL document CHEMBL3853327 (J Med Chem, 2016).

What was measured:
[1] = VRT (0 to infinity) in Sprague-Dawley rat plasma at 8 mg/kg administered through oral gavage measured at 5 mins to 24 hrs post dosing by LC/MS analysis; format: ADME, organism-based; conditions: in vivo
Method in brief: (§1)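 Male Sprague-Dawley rats, ten randomly split into two groups (n = 5), single gavage dose of 8 or 16 mg·kg−1 in PEG 400/normal saline (70/30, V/V). Jugular sinus blood into heparinized tubes at 5 min to 24 h; plasma separated at 2200g for 8 min, stored −20 °C. Methanol precipitation with internal standard, LC-MS quantitation against plasma standard curves. Parameters reported as mean ± SD.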

[2] = Cmax in Sprague-Dawley rat plasma at 16 mg/kg administered through oral gavage measured at 5 mins to 24 hrs post dosing by LC/MS analysis; format: ADME, organism-based; design: dose 16 mg/kg, route oral; conditions: in vivo; method in brief: as §1
[3] = system: Human immunodeficiency virus 1; test: Antiviral activity against wild type HIV1 3B harboring reverse transcriptase infected in human MT4 cells assessed as protection against virus induced cytotoxicity after 5 days by MTT assay; format: functional, cell-based; conditions: Human immunodeficiency virus 1, 3B, MT4, 120 h
Method in brief: (§2)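 MTT cytopathicity assay in MT-4 cells (6 × 10^5 cells/mL). Compounds serially diluted 5-fold in triplicate wells, run in parallel on infected and mock-infected cells. Virus added at 100−300 CCID50 per well. Viability read spectrophotometrically at 540 and 690 nm after 5 days, using the median OD of three wells.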

[4] = Selectivity index, ratio of CC50 for human mock-infected MT4 cells to EC50 for HIV1 3B harboring reverse transcriptase Y181C mutant infected in human MT4 cells; format: toxicity, cell-based; conditions: MT4 cells (mock-infected for CC50, HIV-1 infected for EC50)
Method in brief: (§3)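 Selectivity index is CC50/EC50. CC50 is the concentration that reduces OD540 of mock-infected MT-4 cells by 50% in the 5-day MTT assay. EC50 is the 50% protection from virus-induced cytopathicity, measured in parallel on infected wells.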

[5] = system: Human immunodeficiency virus 1; test: Fold resistance, ratio of IC50 for recombinant HIV1 reverse transcriptase K103N/Y181C double mutant to IC50 for wild type HIV1 reverse transcriptase
Method in brief: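 Ratio of mutant to WT IC50. Recombinant WT and K103N/Y181C RT were assayed with a kit: template plus DIG-dUTP, biotin-dUTP and dTTP, with or without inhibitor, 1 h at 37 °C. Product was captured on streptavidin, detected with anti-DIG-POD and ABTS, and read at 405 nm. IC50 is the concentration inhibiting biotin-dUTP incorporation by 50%.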

[6] = Apparent clearance during terminal phase in Sprague-Dawley rat plasma at 8 mg/kg administered through oral gavage measured at 5 mins to 24 hrs post dosing by LC/MS analysis; format: ADME, organism-based; conditions: in vivo; method in brief: as §1
[7] = Tmax in Sprague-Dawley rat plasma at 16 mg/kg administered through oral gavage measured at 5 mins to 24 hrs post dosing by LC/MS analysis; format: ADME, organism-based; conditions: in vivo; method in brief: as §1
[8] = system: Human immunodeficiency virus 1; test: Fold resistance, ratio of EC50 for HIV1 3B harboring reverse transcriptase K103N mutant infected in human MT4 cells to EC50 for wild type HIV1 3B harboring reverse transcriptase infected in human MT4 cells; format: functional
Method in brief: (§4)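 Fold resistance is the EC50 against the mutant HIV-1 strain divided by the EC50 against WT IIIB. Both EC50s come from the MT-4 MTT cytoprotection assay (5-day read, 100−300 CCID50 inoculum).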

[9] = Selectivity index, ratio of CC50 for human mock-infected MT4 cells to EC50 for HIV1 3B harboring reverse transcriptase E138K mutant infected in human MT4 cells; format: toxicity, cell-based; conditions: MT4 cells (mock-infected for CC50, HIV-1 infected for EC50); method in brief: as §3
[10] = MRT (0 to t) in Sprague-Dawley rat plasma at 16 mg/kg administered through oral gavage measured at 5 mins to 24 hrs post dosing by LC/MS analysis; format: ADME, organism-based; method in brief: as §1
[11] = Selectivity index, ratio of CC50 for human mock-infected MT4 cells to EC50 for HIV1 3B harboring reverse transcriptase Y188L mutant infected in human MT4 cells; format: toxicity, cell-based; conditions: MT4 cells (mock-infected for CC50, HIV-1 infected for EC50); method in brief: as §3
[12] = Antiviral activity against HIV2 ROD harboring reverse transcriptase infected in human MT4 cells assessed as protection against virus induced cytotoxicity after 5 days by MTT assay; format: functional, cell-based, Human immunodeficiency virus type 2 (ISOLATE ROD); conditions: Human immunodeficiency virus 2, MT4, 120 h
Method in brief: as §2, with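 “wells. EC50 is the concentration giving 50% protection from viral cytopathogenicity.” for “wells.”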

[13] = system: Human immunodeficiency virus 1; test: Fold resistance, ratio of EC50 for HIV1 3B harboring reverse transcriptase Y181C mutant infected in human MT4 cells to EC50 for wild type HIV1 3B harboring reverse transcriptase infected in human MT4 cells; format: functional; method in brief: as §4
[14] = Apparent clearance during terminal phase in Sprague-Dawley rat plasma at 16 mg/kg administered through oral gavage measured at 5 mins to 24 hrs post dosing by LC/MS analysis; format: ADME, organism-based; conditions: read-out: CLz/F (converted); method in brief: as §1
[15] = AUC (0 to t) in Sprague-Dawley rat plasma at 8 mg/kg administered through oral gavage measured at 5 mins to 24 hrs post dosing by LC/MS analysis; format: ADME, organism-based; design: dose 8 mg/kg, time 0.083-24 hr, route oral; method in brief: as §1
[16] = Selectivity index, ratio of CC50 for human mock-infected MT4 cells to EC50 for HIV1 3B harboring reverse transcriptase F227L/V106A double mutant infected in human MT4 cells; format: toxicity, cell-based; conditions: MT4 cells (mock-infected for CC50, HIV-1 infected for EC50); method in brief: as §3
[17] = system: Human immunodeficiency virus 1; test: Potency index, ratio of ETV EC50 to compound EC50 for HIV1 3B harboring reverse transcriptase YI88L mutant infected in human MT4 cells; format: functional
[18] = Selectivity index, ratio of CC50 for human mock-infected MT4 cells to EC50 for HIV1 3B harboring reverse transcriptase K103N mutant infected in human MT4 cells; format: toxicity, cell-based; conditions: MT4 cells (mock-infected for CC50, HIV-1 infected for EC50); method in brief: as §3
[19] = system: Human immunodeficiency virus 1; test: Potency index, ratio of ETV EC50 to compound EC50 for HIV1 3B harboring reverse transcriptase Y181C mutant infected in human MT4 cells; format: functional
[20] = system: Human immunodeficiency virus 1; test: Fold resistance, ratio of EC50 for HIV1 3B harboring reverse transcriptase E138K mutant infected in human MT4 cells to EC50 for wild type HIV1 3B harboring reverse transcriptase infected in human MT4 cells; format: functional; method in brief: as §4
[21] = MRT (0 to infinity) in Sprague-Dawley rat plasma at 8 mg/kg administered through oral gavage measured at 5 mins to 24 hrs post dosing by LC/MS analysis; format: ADME, organism-based; method in brief: as §1
[22] = VRT (0 to t) in Sprague-Dawley rat plasma at 8 mg/kg administered through oral gavage measured at 5 mins to 24 hrs post dosing by LC/MS analysis; format: ADME, organism-based; conditions: in vivo; method in brief: as §1
[23] = AUC (0 to infinity) in Sprague-Dawley rat plasma at 16 mg/kg administered through oral gavage measured at 5 mins to 24 hrs post dosing by LC/MS analysis; format: ADME, organism-based; design: dose 16 mg/kg, time infinity, route oral; conditions: in vivo; method in brief: as §1
[24] = system: Human immunodeficiency virus 1; test: Fold resistance, ratio of EC50 for HIV1 3B harboring reverse transcriptase F227L/V106A double mutant infected in human MT4 cells to EC50 for wild type HIV1 3B harboring reverse transcriptase infected in human MT4 cells; format: functional; method in brief: as §4
[25] = system: Human immunodeficiency virus 1; test: Antiviral activity against HIV1 3B harboring reverse transcriptase Y181C mutant infected in human MT4 cells assessed as protection against virus induced cytotoxicity after 5 days by MTT assay; format: functional, cell-based; conditions: Human immunodeficiency virus 1, 3B, MT4, 120 h; method in brief: as §2

Question: What does the source list for `Cc1cc(C#N)cc(C)c1Oc1nc(NC2CCN(Cc3ccc(S(N)(=O)=O)cc3)CC2)nc2ccsc12`?
Answer: VRT [1]: 13.31 hr2; Cmax [2]: 472 ng/mL; EC50 [3]: 1.4 nM; selectivity ratio [4]: > 78100; Ratio IC50 [5]: 1.2; CLz/F [6]: 172 mL/min/kg; Tmax [7]: 0.8 h; Ratio EC50 [8]: <3; selectivity ratio [9]: > 75800; MRT last [10]: 3.25 h; selectivity ratio [11]: > 70000; EC50 [12]: ≥ 228000 nM; Ratio EC50 [13]: <3; CL/F [14]: 155 mL/min/kg; AUC(0-t) [15]: 1680 ng·h/mL; selectivity ratio [16]: > 78100; Ratio EC50 [17]: 7; selectivity ratio [18]: > 67400; Ratio EC50 [19]: 5; Ratio EC50 [20]: <3; MRT inf [21]: 3.84 h; VRT(t) [22]: 7.78 hr2; AUC [23]: 1756.7 ng·h/mL; Ratio EC50 [24]: <3; EC50 [25]: 3.2 nM
